Assay results: article PMC5812400 (ESMO Open, 2018)
“Also recorded” adds a separate entry of the source.

System: adult patients with advanced non-haematological malignancies
Test: Safety and tolerability
Assay type: in vivo, human
How it was run: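 Patients on milled oral capsules, fasted, in 28-day cycles. AEs and SAEs recorded from first dose through 30 days after last dose. Graded by NCI CTCAE v4.03 and coded to MedDRA v19.0. Relatedness to study drug judged by investigator.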

**Q.** For `CC(C)n1nc(-c2ccc3oc(N)nc3c2)c2c(N)ncnc21` [TAK-228, Sapanisertib], which “Drug-related AE: Dry mouth” value (QW 20 mg (n=7)) is on record?
**A.** 0 n (%)

**Q.** What about the “Drug-related AE: Fatigue” value (QW 20 mg (n=7)) of the same molecule?
**A.** 3 (43) n (%)

**Q.** And the “Drug-related AE: Hyperglycaemia” value (QW 20 mg (n=7))?
**A.** 0 n (%)

**Q.** What about the “Drug-related AE: Nausea” value (QW 20 mg (n=7)) of the same molecule?
**A.** 4 (57) n (%)

**Q.** And the “Drug-related AE: Pruritus” value (QW 20 mg (n=7))?
**A.** 0 n (%)

**Q.** And the “Drug-related AE: Rash (maculopapular)” value (QW 20 mg (n=7))?
**A.** 0 n (%)

**Q.** And the “Drug-related AE: Stomatitis” value (QW 20 mg (n=7))?
**A.** 0 n (%)

**Q.** And the “Drug-related AE: Vomiting” value (QW 20 mg (n=7))?
**A.** 2 (29) n (%)

**Q.** What about the “Drug-related SAE” value (QW 20 mg (n=7)) of the same molecule?
**A.** 0 n (%)

**Q.** And the “Drug-related grade ≥3 AE” value (QW 20 mg (n=7))?
**A.** 2 (29) n (%)

**Q.** What about the “Grade ≥3 AE” value (QW 20 mg (n=7)) of the same molecule?
**A.** 5 (71) n (%)

**Q.** What about the “Grade ≥3 AE: Abdominal pain” value (QW 20 mg (n=7)) of the same molecule?
**A.** 1 (14) n (%)

**Q.** What about the “Grade ≥3 AE: Anaemia” value (QW 20 mg (n=7)) of the same molecule?
**A.** 1 (14) n (%)

**Q.** What about the “Grade ≥3 AE: Diarrhoea” value (QW 20 mg (n=7)) of the same molecule?
**A.** 1 (14) n (%)

**Q.** What about the “Grade ≥3 AE: Hypercalcaemia” value (QW 20 mg (n=7)) of the same molecule?
**A.** 0 n (%)

**Q.** What about the “Grade ≥3 AE: Hyperglycaemia” value (QW 20 mg (n=7)) of the same molecule?
**A.** 0 n (%)

**Q.** What about the “Grade ≥3 AE: Hypophosphataemia” value (QW 20 mg (n=7)) of the same molecule?
**A.** 0 n (%)

**Q.** What about the “Grade ≥3 AE: Hypotension” value (QW 20 mg (n=7)) of the same molecule?
**A.** 2 (29) n (%)

**Q.** And the “Grade ≥3 AE: Nausea” value (QW 20 mg (n=7))?
**A.** 1 (14) n (%)

**Q.** And the “Grade ≥3 AE: Vomiting” value (QW 20 mg (n=7))?
**A.** 1 (14) n (%)

**Q.** What about the On-study deaths (QW 20 mg (n=7)) of the same molecule?
**A.** 0 n (%)

**Q.** What about the SAE (QW 20 mg (n=7)) of the same molecule?
**A.** 4 (57) n (%)

**Q.** What about the “AE resulting in TAK-228 discontinuation” value (QW 30 mg (n=13)) of the same molecule?
**A.** 3 (23) n (%)

**Q.** What about the “Drug-related AE” value (QW 30 mg (n=13)) of the same molecule?
**A.** 11 (85) n (%)

**Q.** What about the “Drug-related AE: Asthaenia” value (QW 30 mg (n=13)) of the same molecule?
**A.** 0 n (%)

**Q.** And the “Drug-related AE: Decreased appetite” value (QW 30 mg (n=13))?
**A.** 2 (15) n (%)

**Q.** What about the “Drug-related AE: Dehydration” value (QW 30 mg (n=13)) of the same molecule?
**A.** 0 n (%)

**Q.** And the “Drug-related AE: Diarrhoea” value (QW 30 mg (n=13))?
**A.** 2 (15) n (%)

**Q.** What about the “Drug-related AE: Dry mouth” value (QW 30 mg (n=13)) of the same molecule?
**A.** 1 (8) n (%)

**Q.** And the “Drug-related AE: Fatigue” value (QW 30 mg (n=13))?
**A.** 6 (46) n (%)

**Q.** And the “Drug-related AE: Hyperglycaemia” value (QW 30 mg (n=13))?
**A.** 3 (23) n (%)

**Q.** What about the “Drug-related AE: Nausea” value (QW 30 mg (n=13)) of the same molecule?
**A.** 5 (39) n (%)

**Q.** What about the “Drug-related AE: Pruritus” value (QW 30 mg (n=13)) of the same molecule?
**A.** 1 (8) n (%)

**Q.** And the “Drug-related AE: Rash (maculopapular)” value (QW 30 mg (n=13))?
**A.** 2 (15) n (%)

**Q.** And the “Drug-related AE: Stomatitis” value (QW 30 mg (n=13))?
**A.** 2 (15) n (%)

**Q.** And the “Drug-related AE: Vomiting” value (QW 30 mg (n=13))?
**A.** 7 (54) n (%)

**Q.** And the “Drug-related SAE” value (QW 30 mg (n=13))?
**A.** 2 (15) n (%)

**Q.** And the “Drug-related grade ≥3 AE” value (QW 30 mg (n=13))?
**A.** 4 (31) n (%)

**Q.** What about the “Grade ≥3 AE” value (QW 30 mg (n=13)) of the same molecule?
**A.** 7 (54) n (%)

**Q.** What about the “Grade ≥3 AE: Abdominal pain” value (QW 30 mg (n=13)) of the same molecule?
**A.** 1 (8) n (%)

**Q.** And the “Grade ≥3 AE: Anaemia” value (QW 30 mg (n=13))?
**A.** 1 (8) n (%)

**Q.** What about the “Grade ≥3 AE: Hypercalcaemia” value (QW 30 mg (n=13)) of the same molecule?
**A.** 2 (15) n (%)

**Q.** What about the “Grade ≥3 AE: Hyperglycaemia” value (QW 30 mg (n=13)) of the same molecule?
**A.** 3 (23) n (%)

**Q.** And the “Grade ≥3 AE: Hypophosphataemia” value (QW 30 mg (n=13))?
**A.** 1 (8) n (%)

**Q.** And the “Grade ≥3 AE: Hypotension” value (QW 30 mg (n=13))?
**A.** 0 n (%)

**Q.** And the “Grade ≥3 AE: Nausea” value (QW 30 mg (n=13))?
**A.** 1 (8) n (%)

**Q.** And the “Grade ≥3 AE: Vomiting” value (QW 30 mg (n=13))?
**A.** 1 (8) n (%)

**Q.** And the On-study deaths (QW 30 mg (n=13))?
**A.** 1 (8) n (%)

**Q.** And the SAE (QW 30 mg (n=13))?
**A.** 6 (46) n (%)

**Q.** And the “AE resulting in TAK-228 discontinuation” value (QW Total (n=20))?
**A.** 3 (15) n (%)

**Q.** What about the “Drug-related AE” value (QW Total (n=20)) of the same molecule?
**A.** 16 (80) n (%)

**Q.** And the “Drug-related AE: Asthaenia” value (QW Total (n=20))?
**A.** 1 (5) n (%)

**Q.** And the “Drug-related AE: Decreased appetite” value (QW Total (n=20))?
**A.** 3 (15) n (%)

**Q.** What about the “Drug-related AE: Dehydration” value (QW Total (n=20)) of the same molecule?
**A.** 1 (5) n (%)

**Q.** What about the “Drug-related AE: Diarrhoea” value (QW Total (n=20)) of the same molecule?
**A.** 6 (30) n (%)

**Q.** And the “Drug-related AE: Dry mouth” value (QW Total (n=20))?
**A.** 1 (5) n (%)

**Q.** What about the “Drug-related AE: Fatigue” value (QW Total (n=20)) of the same molecule?
**A.** 9 (45) n (%)

**Q.** And the “Drug-related AE: Hyperglycaemia” value (QW Total (n=20))?
**A.** 3 (15) n (%)

**Q.** And the “Drug-related AE: Nausea” value (QW Total (n=20))?
**A.** 9 (45) n (%)

**Q.** And the “Drug-related AE: Pruritus” value (QW Total (n=20))?
**A.** 1 (5) n (%)

**Q.** What about the “Drug-related AE: Rash (maculopapular)” value (QW Total (n=20)) of the same molecule?
**A.** 2 (10) n (%)

**Q.** What about the “Drug-related AE: Stomatitis” value (QW Total (n=20)) of the same molecule?
**A.** 2 (10) n (%)

**Q.** What about the “Drug-related AE: Vomiting” value (QW Total (n=20)) of the same molecule?
**A.** 9 (45) n (%)

**Q.** And the “Drug-related SAE” value (QW Total (n=20))?
**A.** 2 (10) n (%)

**Q.** What about the “Drug-related grade ≥3 AE” value (QW Total (n=20)) of the same molecule?
**A.** 6 (30) n (%)

**Q.** And the “Grade ≥3 AE” value (QW Total (n=20))?
**A.** 12 (60) n (%)

**Q.** And the “Grade ≥3 AE: Abdominal pain” value (QW Total (n=20))?
**A.** 2 (10) n (%)

**Q.** And the “Grade ≥3 AE: Anaemia” value (QW Total (n=20))?
**A.** 2 (10) n (%)

**Q.** What about the “Grade ≥3 AE: Diarrhoea” value (QW Total (n=20)) of the same molecule?
**A.** 1 (5) n (%)

**Q.** And the “Grade ≥3 AE: Hypercalcaemia” value (QW Total (n=20))?
**A.** 2 (10) n (%)

**Q.** What about the “Grade ≥3 AE: Hyperglycaemia” value (QW Total (n=20)) of the same molecule?
**A.** 3 (15) n (%)

**Q.** What about the “Grade ≥3 AE: Hypophosphataemia” value (QW Total (n=20)) of the same molecule?
**A.** 1 (5) n (%)

**Q.** What about the “Grade ≥3 AE: Hypotension” value (QW Total (n=20)) of the same molecule?
**A.** 2 (10) n (%)

**Q.** And the “Grade ≥3 AE: Nausea” value (QW Total (n=20))?
**A.** 2 (10) n (%)

**Q.** And the “Grade ≥3 AE: Vomiting” value (QW Total (n=20))?
**A.** 2 (10) n (%)

**Q.** What about the On-study deaths (QW Total (n=20)) of the same molecule?
**A.** 1 (5) n (%)

**Q.** And the SAE (QW Total (n=20))?
**A.** 10 (50) n (%)

**Q.** And the “Asthaenic conditions, patients” value (QW arm)?
**A.** 60%

**Q.** And the “Drug-related AE of any grade: diarrhoea” value (QW arm)?
**A.** 30%

**Q.** What about the “Drug-related AE of any grade: fatigue” value (QW arm) of the same molecule?
**A.** 45%

**Q.** And the “Drug-related AE of any grade: nausea” value (QW arm)?
**A.** 45%

**Q.** What about the “Drug-related AE of any grade: vomiting” value (QW arm) of the same molecule?
**A.** 45%

**Q.** And the “Grade ≥3 AE: Abdominal pain” value (QW arm)?
**A.** 10%

**Q.** And the “Grade ≥3 AE: Anaemia” value (QW arm)?
**A.** 10%

**Q.** What about the “Grade ≥3 AE: Hypercalcaemia” value (QW arm) of the same molecule?
**A.** 10%

**Q.** And the “Grade ≥3 AE: Hyperglycaemia” value (QW arm)?
**A.** 15%

**Q.** What about the “Grade ≥3 AE: Hypotension” value (QW arm) of the same molecule?
**A.** 10%

**Q.** And the “Grade ≥3 AE: Nausea” value (QW arm)?
**A.** 10%

**Q.** What about the “Grade ≥3 AE: Vomiting” value (QW arm) of the same molecule?
**A.** 10%

**Q.** And the “SAEs, patients” value (QW arm)?
**A.** 50%

**Q.** What about the “Patients experiencing AEs” value (TAK-228 QD arm) of the same molecule?
**A.** 100%

**Q.** What about the “Patients with drug-related AEs” value (TAK-228 QD arm) of the same molecule?
**A.** 94%

**Q.** What about the “Patients experiencing AEs” value (TAK-228 QW arm) of the same molecule?
**A.** 95%

**Q.** And the “Patients with drug-related AEs” value (TAK-228 QW arm)?
**A.** 80%

**Q.** And the “AEs of interest (hyperglycaemia, rash, renal insufficiency, mucosal inflammation and asthaenic conditions), patients” value (all treatment arms)?
**A.** ≥ 10%

**Q.** And the “Most commonly reported drug-related AEs (fatigue, diarrhoea and nausea), patients” value (treatment period, across all treatment arms)?
**A.** ≥ 25%

**Q.** What about the “On-study deaths and relatedness to study drugs” value (whole study, all arms) of the same molecule?
**A.** Three on-study deaths occurred, all considered unrelated to study drugs; also recorded: Three deaths occurred during the study, one in each treatment arm; none were considered related to study drugs
